Data as given in ChEMBL document CHEMBL4622835, “A novel potent metal-binding NDM-1 inhibitor was identified by fragment virtual, SPR and NMR screening” (Bioorg Med Chem, 2020).

Legend:
[1] = Inhibition of bacteria NMD-1
[2] = Binding affinity to recombinant bacteria NDM-1 (I31 to K268 residues)expressed in Escherichia coli BL21 (DE3) cells by SPR assay
Outline: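 Tag-free NDM-1 at 50 µg/ml in pH 5.0 sodium acetate, amine-coupled to a CM7 chip (>8,000 RU). Biacore T200, 25 °C, 30 µL/min. Running buffer 10 mM Hepes pH 7.5, 150 mM NaCl, 100 µM ZnCl2, 2% DMSO (EDTA-2Na run without DMSO). Eight two-fold dilutions per compound. KD from a steady-state 1:1 fit, at least three runs.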

[3] = Inhibition of recombinant bacteria NDM-1 (I31 to K268 residues) expressed in Escherichia coli BL21 (DE3) cells incubated for 20 mins using meropenem as substrate
Outline: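 NDM-1 (12 nM) preincubated with inhibitor for 20 min at room temperature, then meropenem (100 µM) added. Final buffer 50 mM hepes pH 7.24 with 2% DMSO. Absorbance read at 300 nm at 30 °C. Duplicate wells, three repeats. IC50 taken from percent loss of activity against inhibitor concentration; L-captopril as positive control.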

[4] = tested on: Klebsiella pneumoniae; experiment: Synergistic antibacterial activity against Klebsiella pneumoniae ATCC BAA-2470 cells expressing NDM-1 incubated for 20 to 24 hrs presence of meropenem by broth dilution method (Rvb >64 ug/ml); type: functional
Outline: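 Broth microdilution in Mueller-Hinton broth, final inoculum about 5 × 10^5 CFU/mL. Test compound fixed at 100 µg/mL final (from 20 mg/mL DMSO stock). Meropenem in two-fold dilutions, 64 to 0.0625 µg/mL final. Plates held 20–24 h at 37 °C. MIC is the lowest meropenem concentration with no visible growth.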

[5] = Binding affinity to recombinant bacteria 15N labeled His-6-tagged NDM-1 (36 to 270 residues) expressed in Escherichia coli BL21 (DE3) cells by NMR analysis
Outline: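 15N-labelled NDM-1 (0.11 mM or 0.165 mM) in 50 mM HEPES, 200 mM NaCl, pH 7.5, titrated with inhibitor from DMSO stock (20 mM or 50 mM). 1H-15N HSQC spectra recorded at 800 MHz, 298 K and 293 K. NDM-1:inhibitor mole ratios ran 1:0 to 1:15. Both di-Zn and apo (EDTA-stripped) forms were used; after the apo titrations, 2 equiv Zn2+ added.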

Row | SMILES | IC50 [1] | Kd [2] | IC50 [3] | MIC [4] | Kd [5]
1 | NCCN[C@H]1CC[C@H](CC(=O)N[C@H]2Cc3cccc(C(=O)O)c3OB2O)CC1 | 0.01 µM | – | – | – | –
2 | CC/C(=N\Nc1cccc2ccccc12)C(=O)O | – | 449 µM | 28.1 µM | > 64 µg/mL | –
3 | CC/C(=N\Nc1cccc2cccnc12)C(=O)O.Cl | – | 275 µM | 68.2 µM | 64 µg/mL | –
4 | O=C(O)[C@@H]1CS[C@H]2CS[C@H](CS)N21 | 23 µM | – | – | – | –
5 | CC(C)(C)/C(=N\Nc1ccccc1)C(=O)O | – | 438 µM | – | > 64 µg/mL | –
6 | O=C([O-])CN(CCN(CC(=O)[O-])CC(=O)O)CC(=O)O.[Na+].[Na+] [EDETATE DISODIUM ANHYDROUS] | – | > 1000 µM | 17.2 µM | – | –
7 | CC(C)(C)/C(=N\Nc1cccc2cccnc12)C(=O)O.Cl | – | 435 µM | > 500 µM | 64 µg/mL | –
8 | CCC/C(=N\Nc1cccc2cccnc12)C(=O)O.Cl | – | 221 µM | 82.3 µM | > 64 µg/mL | –
9 | CC(C)(C)/C(=N\Nc1cccnc1)C(=O)O.Cl | – | > 1000 µM | – | > 64 µg/mL | –
10 | C/C(=N\Nc1cccc2cccnc12)C(=O)O.Cl | – | 219 to 290 µM | 124 µM | > 64 µg/mL | 620 µM
11 | NCc1ccc(C(=O)N[C@H]2Cc3cccc(C(=O)O)c3O[B-]2(O)O)cc1 | 0.029 µM | – | – | – | –
12 | CCC/C(=N\Nc1ccccc1)C(=O)O | – | 188 µM | – | > 64 µg/mL | –
13 | N[C@@H](CN[C@@H](CN[C@@H](CC(=O)O)C(=O)O)C(=O)O)C(=O)O | 7 µM | – | – | – | –
14 | C[C@H](CS)C(=O)N1CCC[C@H]1C(=O)O [CAPTOPRIL] | – | 12 to 14.1 µM | 390 µM | – | –
15 | O=c1c2ccccc2[se]n1-c1ccccc1 [EBSELEN] | 0.38 µM | – | – | – | –
16 | O=C(O)CNC(=O)C(CS)Cc1ccccc1 (configuration not stated) [THIORPHAN] | 1.8 µM | – | – | – | –
17 | CC/C(=N\Nc1ccccc1)C(=O)O | – | 191 µM | – | > 64 µg/mL | –
18 | CC(C)(C)/C(=N\Nc1cccc2ccccc12)C(=O)O | – | 307 µM | 94.6 µM | > 64 µg/mL | –
19 | C/C(=N\Nc1cccc2ccccc12)C(=O)O | – | 255 µM | 389 µM | > 64 µg/mL | –
20 | C/C(=N\Nc1cccnc1)C(=O)O.Cl | – | > 1000 µM | – | > 64 µg/mL | –
21 | CC/C(=N\Nc1cccnc1)C(=O)O.Cl | – | > 1000 µM | – | > 64 µg/mL | –
22 | CCC/C(=N\Nc1cccnc1)C(=O)O.Cl | – | 703 µM | – | > 64 µg/mL | –
23 | C/C(=N\Nc1ccccc1)C(=O)O | – | 168 µM | – | > 64 µg/mL | –
24 | CCC/C(=N\Nc1cccc2ccccc12)C(=O)O | – | > 1000 µM | > 500 µM | 32 µg/mL | –
25 | C[C@@H](O)[C@H]1C(=O)N2C(C(=O)O)=C(S[C@@H]3CN[C@H](C(=O)N(C)C)C3)[C@H](C)[C@H]12 [MEROPENEM] | – | 75 µM | – | – | –
